In ChEMBL document CHEMBL1123811, “gem-Diphosphonate and gem-phosphonate-phosphate compounds with specific high density lipoprotein inducing activity” (1987):

Tests used:
Format in all cases: functional
Rattus norvegicus [1] = species: Rattus norvegicus; experiment: Activity to induce the elevation of HDL(High Density Lipoproteins)-Cholesterol in plasma lipids of male Wistar rats; set-up: concentration or dose not given beside the values
Method in brief: (§1)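 Wistar rats on normal diet; groups were vehicle control, an internal-standard diphosphonate, and test compounds. Dosed daily for 4 days; diphosphonates were dissolved in water or suspended in 1% (carboxymethyl)cellulose, 4 mL/kg. On day 5, after overnight fast, rats were killed under ether. EDTA plasma was assayed enzymatically for HDL-C after heparin-CaCl2 precipitation of VLDL/LDL, phospholipids, triglycerides and α/β-cholesterol ratio. Results are given as % of control.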

Rattus norvegicus [2] = species: Rattus norvegicus; experiment: Activity to induce the elevation of phospholipids in plasma lipids of male Wistar rats; set-up: concentration or dose not given beside the values; method in brief: as §1
Rattus norvegicus [3] = species: Rattus norvegicus; experiment: Activity to induce the elevation of triglycerides in plasma lipids of male Wistar rats; set-up: concentration or dose not given beside the values; method in brief: as §1
Rattus norvegicus [4] = species: Rattus norvegicus; experiment: Activity to induce the elevation of alpha/beta cholesterol ratio in plasma lipids of male Wistar rats; set-up: concentration or dose not given beside the values; method in brief: as §1
Rattus norvegicus [5] = experiment: Activity to induce the elevation of phospholipids in plasma lipids of male Wistar rats after po administration of 100 mg/kg/day
Method in brief: (§2)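 Normal-diet Wistar rats were given the test agent once daily for 4 days and killed on day 5 after an overnight fast. Total plasma phospholipids (EDTA plasma) were measured chemically by the molybdate/vanadate reaction or enzymatically (phospholipid B test). Values are % of vehicle controls.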

Rattus norvegicus [6] = experiment: Activity to induce the elevation of alpha/beta cholesterol ratio in plasma lipids of male Wistar rats after po administration of 100 mg/kg/day
Method in brief: (§3)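 Rats (Wistar, normal diet) were treated daily for 4 days and fasted overnight, and EDTA plasma was taken on day 5. Total cholesterol was measured enzymatically, and β-lipoprotein cholesterol after heparin-CaCl2 precipitation. The α/β-cholesterol ratio is reported as % change from vehicle-treated controls.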

Rattus norvegicus [7] = experiment: Activity to induce the elevation of HDL(High Density Lipoproteins)-Cholesterol in plasma lipids of male Wistar rats after po administration of 100 mg/kg/day
Method in brief: (§4)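 Wistar rats on a normal diet were dosed daily for 4 days at the dose and route given. On day 5, after an overnight fast, they were killed under ether and blood was taken by decapitation into EDTA. Plasma HDL cholesterol was measured after heparin-CaCl2 precipitation of VLDL/LDL and is expressed as % change versus a vehicle control group.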

Rattus norvegicus [8] = experiment: Activity to induce the elevation of triglycerides in plasma lipids of male Wistar rats after po administration of 100 mg/kg/day
Method in brief: (§5)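 Daily dosing of normal-diet Wistar rats ran for 4 days, with sacrifice on day 5 after an overnight fast. Plasma was collected by decapitation into EDTA. Total triglycerides were measured enzymatically and expressed as % change relative to the vehicle control group.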

Rattus norvegicus [9] = experiment: Activity to induce the elevation of HDL(High Density Lipoproteins)-Cholesterol in plasma lipids of male Wistar rats after the sc administration of 5 mg/kg/day; conditions: route subcutaneous; method in brief: as §4
Rattus norvegicus [10] = experiment: Activity to induce the elevation of alpha/beta cholesterol ratio in plasma lipids of male Wistar rats after the sc administration of 5 mg/kg/day; conditions: route subcutaneous; method in brief: as §3
Rattus norvegicus [11] = experiment: Activity to induce the elevation of phospholipids in plasma lipids of male Wistar rats after the sc administration of 5 mg/kg/day; conditions: route subcutaneous; method in brief: as §2
Rattus norvegicus [12] = experiment: Activity to induce the elevation of triglycerides in plasma lipids of male Wistar rats after the sc administration of 5 mg/kg/day; conditions: route subcutaneous; method in brief: as §5
Rattus norvegicus [13] = species: Rattus norvegicus; experiment: Activity to induce the elevation of alpha/beta cholesterol ratio of male Wistar rats; set-up: concentration or dose not given beside the values; method in brief: as §1
Rattus norvegicus [14] = species: Rattus norvegicus; experiment: Activity to induce the elevation of HDL(High Density Lipoproteins)-Cholesterol of male Wistar rats; set-up: concentration or dose not given beside the values; method in brief: as §1
Rattus norvegicus [15] = species: Rattus norvegicus; experiment: Activity to induce the elevation of triglycerides of male Wistar rats; set-up: concentration or dose not given beside the values; method in brief: as §1
Rattus norvegicus [16] = species: Rattus norvegicus; experiment: Activity to induce the elevation of phospholipids of male Wistar rats; set-up: concentration or dose not given beside the values; method in brief: as §1
Rattus norvegicus [17] = experiment: Activity to induce the elevation of HDL(High Density Lipoproteins)-Cholesterol of male Wistar rats after po administration of 100 mg/kg/day; method in brief: as §4
Rattus norvegicus [18] = experiment: Activity to induce the elevation of triglycerides of male Wistar rats after po administration of 100 mg/kg/day; method in brief: as §5
Rattus norvegicus [19] = experiment: Activity to induce the elevation of phospholipids of male Wistar rats after po administration of 100 mg/kg/day; method in brief: as §2
Rattus norvegicus [20] = experiment: Activity to induce the elevation of alpha/beta cholesterol ratio of male Wistar rats after po administration of 100 mg/kg/day; method in brief: as §3

Row | SMILES | Percent change in alpha/beta cholesterol ratio versus control (Rattus norvegicus [13]) | HDL-cholesterol change relative to control (%) (Rattus norvegicus [14]) | Percent change in plasma triglycerides versus control (Rattus norvegicus [15]) | Plasma phospholipids, % change versus control (Rattus norvegicus [16]) | also measured
1 | CCCCCCCCCCCCCCCC(O)(P(=O)(OC)OC)P(=O)(OC)OC |  |  |  |  | Control (Rattus norvegicus [1]): -3%; Control (Rattus norvegicus [2]): 4%; Control (Rattus norvegicus [3]): 14%; Control (Rattus norvegicus [4]): -38%
2 | CCOP(=O)(OCC)C(Cl)(CCCc1ccccc1)P(=O)(OCC)OCC |  |  |  |  | Control (Rattus norvegicus [1]): -2%; Control (Rattus norvegicus [2]): 27%; Control (Rattus norvegicus [3]): -4%; Control (Rattus norvegicus [4]): -23%
3 | CCCCCCCCCCCCCCOc1ccc(CC(P(=O)(OCC)OCC)P(=O)(OCC)OCC)cc1 |  |  |  |  | Control (Rattus norvegicus [1]): 27%; Control (Rattus norvegicus [2]): -4%; Control (Rattus norvegicus [3]): -27%; Control (Rattus norvegicus [4]): -28%
4 | CC(C)OC(=O)C(C)(C)Oc1ccc(C(=O)c2ccc(Cl)cc2)cc1 [FENOFIBRATE] |  |  |  |  | Control (Rattus norvegicus [5]): -19%; Control (Rattus norvegicus [6]): -80%; Control (Rattus norvegicus [7]): -45%; Control (Rattus norvegicus [8]): 12%
5 | C[C@]12CC[C@@H]3c4ccc(O)cc4CC[C@H]3[C@@H]1CC[C@@H]2O [ESTRADIOL] |  |  |  |  | Control (Rattus norvegicus [9]): -83%; Control (Rattus norvegicus [10]): -47%; Control (Rattus norvegicus [11]): -77%; Control (Rattus norvegicus [12]): -51%
6 | CCOC(=O)C(C)(C)Oc1ccc(Cl)cc1 [CLOFIBRATE] |  |  |  |  | Control (Rattus norvegicus [5]): -22%; Control (Rattus norvegicus [6]): -53%; Control (Rattus norvegicus [7]): -34%; Control (Rattus norvegicus [8]): 28%
7 | CCCCCCCCCCCCCCOc1ccc(CC(P(=O)(OC)OC)P(=O)(OC)OC)cc1 |  |  |  |  | Control (Rattus norvegicus [1]): 20%; Control (Rattus norvegicus [2]): 10%; Control (Rattus norvegicus [3]): 4%; Control (Rattus norvegicus [4]): 14%
8 | COP(=O)(OC)OC(c1ccccc1)P(=O)(OC)OC (stereo not drawn) | 76% | 4% | 32% | 21% | 
9 | CCOP(=O)(OCC)C(CCc1ccccc1)P(=O)(OCC)OCC | 74% | 41% | 11% | 16% | 
10 | COP(=O)(OC)C(CCCOc1ccccc1)P(=O)(OC)OC | -13% | 6% | 2% | -11% | 
11 | CCCCOP(=O)(OCCCC)OC(c1ccc(Cl)cc1)P(=O)(OCCCC)OCCCC (stereo not drawn) | -53% | -10% | -11% | 13% | 
12 | CC(C)OP(=O)(OC(C)C)C(Cc1ccc(Cl)cc1)P(=O)(OC(C)C)OC(C)C | -1% | 12% | 19% | 13% | 
13 | COP(=O)(OC)C(Cl)(CCCc1ccccc1)P(=O)(OC)OC |  |  |  |  | Control (Rattus norvegicus [1]): 26%; Control (Rattus norvegicus [2]): 24%; Control (Rattus norvegicus [3]): -36%; Control (Rattus norvegicus [4]): -9%
14 | COP(=O)(OC)OC(c1cccc(Br)c1)P(=O)(OC)OC (stereo not drawn) | 71% | 28% | 14% | 3% | 
15 | COP(=O)(OC)OC(CC(C)(C)C)P(=O)(OC)OC (stereo not drawn) | 44% | 47% | -9% | 18% | 
16 | COP(=O)(OC)C(Cc1ccccc1)P(=O)(OC)OC | 22% | 32% | -3% | 25% | 

Row | SMILES | Percent change in alpha/beta cholesterol ratio versus control (Rattus norvegicus [13]) | HDL-cholesterol change relative to control (%) (Rattus norvegicus [14]) | Percent change in plasma triglycerides versus control (Rattus norvegicus [15]) | Plasma phospholipids, % change versus control (Rattus norvegicus [16]) | also measured
17 | COP(=O)(OC)OC(c1ccc(C(F)(F)F)cc1)P(=O)(OC)OC (stereo not drawn) | 29% | 22% | 4% | 3% | 
18 | COP(=O)(OC)OC(c1ccc(Cl)cc1Cl)P(=O)(OC)OC (stereo not drawn) | 39% | 51% | 13% | 28% | 
19 | COP(=O)(OC)C(CCCc1ccccc1)P(=O)(OC)OC | 49% | 52% | 42% | 33% | 
20 | COP(=O)(OC)OC(c1ccc(C(=O)c2ccc(Cl)cc2)cc1)P(=O)(OC)OC (stereo not drawn) | 55% | 33% | 0% | 53% | 
21 | COP(=O)(OC)C(Cl)(CCCOc1ccccc1)P(=O)(OC)OC |  |  |  |  | Control (Rattus norvegicus [1]): 57%; Control (Rattus norvegicus [2]): 15%; Control (Rattus norvegicus [3]): -3%; Control (Rattus norvegicus [4]): -42%
22 | COP(=O)(OC)C(CCc1ccccc1)P(=O)(OC)OC | 82% | 40% | 22% | 16% | 
23 | COP(=O)(OC)C(O)(c1ccc(C)cc1)P(=O)(OC)OC | 68% | 19% | 43% | 19% | 
24 | COP(=O)(OC)C(Cl)(Cc1ccc(Cl)cc1)P(=O)(OC)OC |  |  |  |  | Control (Rattus norvegicus [1]): 10%; Control (Rattus norvegicus [2]): 7%; Control (Rattus norvegicus [3]): 11%; Control (Rattus norvegicus [4]): 81%
25 | COP(=O)(OC)OC(c1ccc(F)cc1)P(=O)(OC)OC (stereo not drawn) | 81% | 40% | -9% | 2% | 
26 | CCCCCC(O)(P(=O)(OC)OC)P(=O)(OC)OC | -17% | -16% | -21% | 10% | 
27 | COP(=O)(OC)OC(c1ccc2ccccc2c1)P(=O)(OC)OC (stereo not drawn) | 134% | 47% | 28% | 27% | 
28 | COP(=O)(OC)OC(c1ccc(Cl)cc1)P(=O)(OC)OC (stereo not drawn) [MIFOBATE] | 180% | 157% | 0% | 26% | Control (Rattus norvegicus [17]): 26%; Control (Rattus norvegicus [18]): 0%; Control (Rattus norvegicus [19]): 17%; Control (Rattus norvegicus [20]): 52%
29 | COP(=O)(OC)C(O)(C(C)(C)C)P(=O)(OC)OC | 32% | 0% | 24% | -43% | 
30 | COP(=O)(OC)C(Cc1ccc(Cl)cc1)P(=O)(OC)OC | 75% | 38% | 62% | 51% | 
31 | COP(=O)(OC)OC(c1cccc(Cl)c1)P(=O)(OC)OC (stereo not drawn) | 69% | 56% | -37% | 14% | 
